Results published in PMC3501270 (Bioorganic & medicinal chemistry, 2012).

Tests used:
wild-type Smo = wild-type Smo (Homo sapiens, UniProt Q99835); type: binding; details: 25 nM [3H]-cyclopamine; competitor 0 – 10 µM
[1] = target: Smo-D473H mutant receptor (Homo sapiens, UniProt Q99835, D473H); type: binding; details: for displacement of [3H]-cyclopamine from Smo-D473H: U2OS cells overexpressing Smo-D473H, competitor up to 10 µM
[2] = target: vasopressin2 receptor (V2R) (Homo sapiens, UniProt P30518); assay: V2R/βarr2-GFP aggregation control assay; type: cell-based; details: arginine vasopressin stimulated cells; Supplementary Figure 3
Hh-dependent hair growth = assay: Hh-dependent hair regrowth after depilation; type: in vivo, mouse; details: C57BL female mice, topical 30 µl of 0.5 mM daily for 2 weeks
In short: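 Eight-week-old female C57BL/6 mice in telogen phase had the dorsum shaved. The lower half of the shaved area was depilated with Nair for 2 min and rinsed with water. Test compound in 95% acetone/5% DMSO, or vehicle alone, was applied topically to the depilated skin. Brief 3% isoflurane anaesthesia was used for all procedures. Five mice per group; hair regrowth assessed at 2 weeks.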

[3] = test system: Smo-633 receptor and βarr2-GFP; assay: Smo/βarr2-GFP translocation primary high-throughput confocal imaging assay; type: cell-based; details: U2OS cells stably expressing Smo-633 and βarr2-GFP; 5 µM, 6 hours
[4] = Storage stability in solution; type: physicochemical; details: room temperature, DMSO or methanolic solution, 1 week
[5] = test system: Shh-induced Gli reporter activity; details: 1 µM concentration; cited from earlier work

Chain of wild-type Smo (Q99835 28-787): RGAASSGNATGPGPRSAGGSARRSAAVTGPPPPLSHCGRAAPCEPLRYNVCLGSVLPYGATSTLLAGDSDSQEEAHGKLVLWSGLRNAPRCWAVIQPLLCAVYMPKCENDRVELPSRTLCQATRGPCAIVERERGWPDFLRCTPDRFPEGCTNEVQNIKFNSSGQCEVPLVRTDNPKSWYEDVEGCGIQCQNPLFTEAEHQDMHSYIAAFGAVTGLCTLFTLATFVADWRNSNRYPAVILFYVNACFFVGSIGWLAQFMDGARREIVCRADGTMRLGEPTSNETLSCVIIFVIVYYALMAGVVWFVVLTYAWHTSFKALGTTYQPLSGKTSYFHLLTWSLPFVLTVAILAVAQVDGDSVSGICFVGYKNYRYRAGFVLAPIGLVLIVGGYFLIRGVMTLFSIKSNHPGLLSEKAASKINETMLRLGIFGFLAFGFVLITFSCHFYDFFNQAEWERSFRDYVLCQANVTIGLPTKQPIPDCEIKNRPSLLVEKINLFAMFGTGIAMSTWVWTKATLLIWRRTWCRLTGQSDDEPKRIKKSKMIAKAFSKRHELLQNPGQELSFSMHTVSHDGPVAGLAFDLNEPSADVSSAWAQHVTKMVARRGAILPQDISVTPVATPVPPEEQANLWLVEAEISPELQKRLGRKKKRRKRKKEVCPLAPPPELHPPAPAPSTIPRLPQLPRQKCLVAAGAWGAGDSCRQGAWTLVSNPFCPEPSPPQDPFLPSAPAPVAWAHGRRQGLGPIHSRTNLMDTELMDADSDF
Chain of Smo-D473H mutant receptor (Q99835 28-787 D473H): as the sequence (Q99835 28-787) above, with D446H counted along it
Chain of vasopressin2 receptor (V2R) (P30518 whole entry, species assumed): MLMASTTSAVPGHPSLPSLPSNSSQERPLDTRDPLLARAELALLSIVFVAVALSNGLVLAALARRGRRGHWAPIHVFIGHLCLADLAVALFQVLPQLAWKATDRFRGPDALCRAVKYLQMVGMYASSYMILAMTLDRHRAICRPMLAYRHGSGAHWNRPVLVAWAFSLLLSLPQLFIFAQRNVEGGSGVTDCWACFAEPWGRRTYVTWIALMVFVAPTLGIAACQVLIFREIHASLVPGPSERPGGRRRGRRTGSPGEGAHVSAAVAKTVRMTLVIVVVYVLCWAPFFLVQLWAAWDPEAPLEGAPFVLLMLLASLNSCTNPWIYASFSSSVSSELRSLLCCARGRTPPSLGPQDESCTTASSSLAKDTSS

displacement of [3H]-cyclopamine from wild-type Smo (wild-type Smo) | displacement of [3H]-cyclopamine from Smo-D473H [1] | aggregation of V2R and βarr2-GFP [2] | right shift in affinity, SmoD473H versus wild-type Smo ([1]; ratio of Ki mutant / wild-type) | activity after storage in solution [4] | binding affinity to the mutant receptor (Ki not determinable) ([1]; Smo-D473H, up to 10 uM) | Structure (SMILES) | Hh-induced hair growth (Hh-dependent hair growth) | inhibition of intracellular βarr2-GFP aggregation [3] | inhibition of Gli-reporter activity at 1 µM [5]
completely displaced | only partially displaced | – | – | – | – | CS(=O)(=O)c1ccc(C(=O)Nc2ccc(Cl)c(-c3ccccn3)c2)c(Cl)c1 [GDC-0449, Vismodegib] | – | – | –
completely displaced | completely displace | not inhibited | approximately 13 fold | retained activity | – | O=C(NC1CCN(Cc2ccc(N3CCC(NC(=O)c4cccc(-c5cccnc5)c4)CC3)nc2)CC1)c1cccc(-c2cccnc2)c1 [Compound A8] | largely inhibited | confirmed | –
completely displaced | largely ineffective | – | – | – | too weak | Cc1c(C(=O)Nc2ccc(N3C[C@@H](C)O[C@@H](C)C3)nc2)cccc1-c1ccc(OC(F)(F)F)cc1 [LDE-225, Erismodegib] | – | – | –

Structure (SMILES) | displacement of [3H]-cyclopamine from wild-type Smo (wild-type Smo) | displacement of [3H]-cyclopamine from Smo-D473H [1] | aggregation of V2R and βarr2-GFP [2] | right shift in affinity, SmoD473H versus wild-type Smo ([1]; ratio of Ki mutant / wild-type) | activity after storage in solution [4] | binding affinity to the mutant receptor (Ki not determinable) ([1]; Smo-D473H, up to 10 uM) | Hh-induced hair growth (Hh-dependent hair growth) | inhibition of intracellular βarr2-GFP aggregation [3] | inhibition of Gli-reporter activity at 1 µM [5]
CC1=C2C[C@H]3[C@@H](CC=C4C[C@@H](O)CC[C@@]43C)[C@@H]2CC[C@]12O[C@@H]1C[C@H](C)CN[C@H]1[C@H]2C [cyclopamine] | completely displaced | completely displace | – | – | – | – | – | inhibits the aggregation of βarr2-GFP | strong inhibition
